This is an account of results in ChEMBL document CHEMBL1125742, “(2S)-1-(arylacetyl)-2-(aminomethyl)piperidine derivatives: novel, highly selective kappa opioid analgesics” (J Med Chem, 1991).

Experiment [1] concerns Mus musculus. Put plainly: Antinociceptive activity in mouse tail flick test following s.c. administration. It is filed as functional. The method in brief:
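Mouse tail flick test, D'Amour and Smith procedure as modified by Ling et al., with compound given subcutaneously. ED50 in mg/kg with 95% confidence limits, derived by Finney probit analysis.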

Experiment [2] addresses T1, Kappa-type opioid receptor (Cavia porcellus, UniProt P41144). Put plainly: Displacement of [3H]U-69593 from kappa opioid receptors in guine pig brain (minus cerebellum). It is filed as tissue-based. In general terms: Loss of bound radioactivity is the signal in a displacement assay; it reports binding, not function.
Experiment [3] concerns the target T2, Mu-type opioid receptor (Cavia porcellus, UniProt P97266). Description: Displacement of [3H]DAGO from mu opioid receptors in guinea pig brain (minus cerebellum). Format: tissue-based. The method, boiled down:
(§1)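 μ sites in fresh guinea pig brain homogenate (minus cerebellum) were labelled with [3H]DAGO for 40 min at 25 °C. Samples were filtered on GF/C, washed with ice-cold Tris buffer, and bound radioactivity counted. Nonspecific binding was set with 10^-6 M naloxone. Ki by Cheng–Prusoff, as the mean of triplicate curves (n = 3 experiments).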

Experiment [4] has as its target T2, Mu-type opioid receptor. Put plainly: Compound was evaluated for its binding affinity against Opioid receptor mu 1 subtype in guinea pig brain (minus cerebellum) using [3H]-DAGO as radioligand. Format: tissue-based. The method in brief:
as §1

Experiment [5] addresses T1, Kappa-type opioid receptor. Description: Compound was evaluated for its binding affinity against Opioid receptor kappa 1 subtype in guinea pig brain (minus cerebellum) using [3H]U-69593 as radioligand. Format: tissue-based. The method in brief:
(§2)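 Fresh guinea pig brain homogenate (cerebellum removed) incubated with κ-selective [3H]U-69593 and competitor for 50 min at 25 °C. Samples were filtered on GF/C, washed and counted by liquid scintillation. Nonspecific binding was set with 10^-6 M naloxone. Ki from Cheng–Prusoff, as the mean of triplicate concentration–response curves (n = 3 experiments).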

Experiment [6] relates to Mus musculus. Description: Compound was evaluated for its antinociceptive activity in the mouse tail flick (MTF) test following subcutaneous administration of 10 mg/kg. It is filed as functional. The method, boiled down: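 Mouse tail flick test, D'Amour and Smith procedure as modified by Ling et al. A single 10 mg/kg subcutaneous dose was given and the result recorded as % protection.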

For experiment [7], the target named is T1, Kappa-type opioid receptor. Put plainly: Compound was evaluated for its binding affinity against Opioid receptor kappa 1 subtype in guinea pig brain (minus cerebellum). using [3H]U-69593 as radioligand. Format: tissue-based. The method, boiled down: as §2
Experiment [8] has as its system Mus musculus. Description: Compound was evaluated for its antinociceptive activity in the mouse tail flick (MTF) test following peroral administration. It is filed as functional. As to conditions: po. The method, boiled down: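 Mouse tail flick test, D'Amour and Smith procedure as modified by Ling et al., with oral (po) dosing. ED50 in mg/kg with 95% confidence limits, derived by Finney probit analysis.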

The target of experiment [9] is T2, Mu-type opioid receptor. Put plainly: Compound was evaluated for its binding affinity against opioid receptor mu subtype in guinea pig brain (minus cerebellum) using [3H]DAGO as radioligand. Format: tissue-based. The method in brief: as §1
Setting [10] is: Mus musculus, Tail, sc, read-out: ED50.

T1 sequence (P41144 whole entry): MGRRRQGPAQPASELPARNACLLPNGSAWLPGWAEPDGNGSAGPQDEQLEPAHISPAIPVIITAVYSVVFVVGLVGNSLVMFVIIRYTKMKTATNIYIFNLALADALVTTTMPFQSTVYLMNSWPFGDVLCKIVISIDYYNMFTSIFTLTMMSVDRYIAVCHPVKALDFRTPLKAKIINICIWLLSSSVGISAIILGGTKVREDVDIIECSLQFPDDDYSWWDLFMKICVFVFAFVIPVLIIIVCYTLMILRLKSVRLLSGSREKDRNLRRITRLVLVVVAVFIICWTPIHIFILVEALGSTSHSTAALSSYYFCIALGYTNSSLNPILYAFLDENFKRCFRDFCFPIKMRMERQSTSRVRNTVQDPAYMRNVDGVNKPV
T2 sequence (P97266 whole entry): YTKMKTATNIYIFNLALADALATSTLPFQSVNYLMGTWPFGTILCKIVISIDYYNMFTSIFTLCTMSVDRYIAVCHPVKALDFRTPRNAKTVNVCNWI

Consider `O=C(Cc1cccc(C(F)(F)F)c1)N1CCCCC1CN1CCCC1` (configuration not stated), for which the ED50 with Mus musculus [1] (setting [10]) worked out at 0.38 mg/kg. The inhibitory constant (Ki) in experiment [2] is 1.07 nM; on Mu-type opioid receptor [3], more than 10000 nM.
On to `CC(C1CCCCN1C(=O)Cc1ccc(Cl)c(Cl)c1)N(C)C` (stereo in doubt; 37), for which the ED50 with Mus musculus [1] (setting [10]) turned out to be 0.38 mg/kg. For the same compound, the inhibition constant (Ki) amounted to 0.6 nM in experiment [2] and 762 nM at Mu-type opioid receptor [3].
`O=C(Cc1ccc(Cl)c(Cl)c1)N1CCCCC1CN1CCCCC1` (configuration not stated): the ED50 in the experiment on Mus musculus [1] (setting [10]) worked out at 0.19 mg/kg. Moreover, the Ki at Mu-type opioid receptor [4] was 4810 nM; in [5] it was 0.48 nM.
Regarding `O=C(Cc1ccc(Br)cc1)N1CCCCC1CN1CCCC1` (configuration not stated), the ED50 in the experiment on Mus musculus [1] (setting [10]) came to 0.46 mg/kg. The Ki in experiment [2] came out at 0.84 nM; at Mu-type opioid receptor [3], 2980 nM.
For the compound `O=C(Cc1cccc([N+](=O)[O-])c1)N1CCCCC1CN1CCCC1` (configuration not stated), the median effective dose (ED50) with Mus musculus [1] (setting [10]) was 0.86 mg/kg.
Regarding `CN(C)CC1CCCCN1C(=O)Cc1ccc(Cl)c(Cl)c1` (configuration not stated), the ED50 with Mus musculus [1] (setting [10]) was 0.92 mg/kg. For the same compound, the Ki at Mu-type opioid receptor [4] came to 3050 nM; in experiment [5], 1.36 nM.
On to `Cc1ccc(CC(=O)N2CCCCC2CN2CCCC2)cc1` (configuration not stated), for which, in the experiment on Mus musculus [1] (setting [10]), the median effective dose (ED50) stood at 3.88 mg/kg. Moreover, the values for the inhibition constant Ki (in experiment [2]; on Mu-type opioid receptor [3]) were 3.84 nM and more than 10000 nM, respectively.
Regarding `O=C(Cc1ccccc1C(F)(F)F)N1CCCCC1CN1CCCC1` (configuration not stated), the Protection with Mus musculus [6] was determined as 60%. Besides, the Ki is 8.54 nM in experiment [2] and more than 10000 nM at Mu-type opioid receptor [3].
In turn, `O=C(Cc1ccc(O)cc1)N1CCCCC1CN1CCCC1` (configuration not stated) showed a Protection with Mus musculus [6] of 0%. Besides, the Ki in [2] was 194 nM; on Mu-type opioid receptor [3], more than 10000 nM.
Regarding `O=C(Cc1ccc(F)cc1)N1CCCCC1CN1CCCC1` (configuration not stated), the ED50 with Mus musculus [1] (setting [10]) is 9.22 mg/kg. Moreover, the inhibition constant Ki in experiment [2] was 15.4 nM; on Mu-type opioid receptor [3], more than 10000 nM.
Turning to `Cc1ccc(CC(=O)N2CCCCC2CN2CCCC2)cc1C` (configuration not stated), the ED50 with Mus musculus [1] (setting [10]) turned out to be 2.89 mg/kg. Also, the inhibition constant Ki came to 1.83 nM in experiment [2] and 5310 nM on Mu-type opioid receptor [3].
With `O=C(Cc1ccc(Cl)c(Cl)c1)N1CCCCC1CN1CCCC1` (configuration not stated), the median effective dose (ED50) in the experiment on Mus musculus [1] (setting [10]) was determined as 0.09 mg/kg. The Ki at Mu-type opioid receptor [4] was found to be 1860 nM; in experiment [7] it was 0.53 nM.
In the case of `O=C(Cc1ccc(C(F)(F)F)cc1)N1CCCCC1CN1CCCC1` (stereo in doubt; 21), the ED50 with Mus musculus [8] amounted to 1.17 mg/kg; with Mus musculus [1] (setting [10]) it was 0.11 mg/kg. In addition, the values for the Ki (in experiment [2]; on Mu-type opioid receptor [3]) were 0.57 nM and 2340 nM, respectively.
On to `CN1CCCC1C1CCCCN1C(=O)Cc1ccc(Cl)c(Cl)c1` (stereo in doubt; 41), for which the 50% effective dose (ED50) in the experiment with Mus musculus [1] (setting [10]) came to 0.4 mg/kg. For the same compound, the values for the Ki (in [2]; at Mu-type opioid receptor [3]) were 0.33 nM and 464 nM, respectively.
With `O=C(Cc1ccc(Cl)c(Cl)c1)N1CCCC[C@@H]1CN1CCCC1`, the ED50 in the experiment with Mus musculus [1] (setting [10]) was determined as 17.5 mg/kg. Moreover, the Ki worked out at 15.4 nM in experiment [2] and 7110 nM at Mu-type opioid receptor [3].
Regarding `O=C(Cc1ccc(Cl)cc1)N1CCCCC1CN1CCCC1` (configuration not stated), the ED50 in the experiment on Mus musculus [1] (setting [10]) was 0.84 mg/kg. In addition, the inhibition constant Ki in [2] came to 1.68 nM; at Mu-type opioid receptor [3] it was 5910 nM.
As to `CN(C)C[C@@H]1CCCCN1C(=O)Cc1ccc(Cl)c(Cl)c1`, the ED50 in the experiment on Mus musculus [1] (setting [10]) was 0.87 mg/kg. Besides, the Ki in experiment [2] is 0.7 nM; at Mu-type opioid receptor [3] it was 2160 nM.
As for `O=C(Cc1ccc(C(F)(F)F)cc1)N1CCCCC1CN1CCCC1` (stereo in doubt; 20), the ED50 in the experiment on Mus musculus [1] stood at 0.2 mg/kg. Also, the values for the Ki (in experiment [2]; on Mu-type opioid receptor [3]) were 0.78 nM and 3520 nM, respectively.
As to `O=C(Cc1ccc([N+](=O)[O-])cc1)N1CCCCC1CN1CCCC1` (configuration not stated), in the experiment with Mus musculus [1] (setting [10]), the ED50 is 0.49 mg/kg.
For `O=C(Cc1ccc(Cl)c(Cl)c1)N1CCCC[C@H]1CN1CCCC1`, the ED50 in the experiment with Mus musculus [8] came to 0.89 mg/kg; in the experiment with Mus musculus [1] (setting [10]), 0.05 mg/kg. Further, the inhibition constant Ki amounted to 0.24 nM in [2] and 1560 nM at Mu-type opioid receptor [3].
With `CCN(CC)CC1CCCCN1C(=O)Cc1ccc(Cl)c(Cl)c1` (configuration not stated), the ED50 in the experiment with Mus musculus [1] (setting [10]) is 0.77 mg/kg. Besides, the inhibition constant (Ki) was 1.28 nM in experiment [2] and 5000 nM at Mu-type opioid receptor [3].
`CC(C1CCCCN1C(=O)Cc1ccc(Cl)c(Cl)c1)N(C)C` (stereo in doubt; 38): the Protection in the experiment on Mus musculus [6] came to 0%. Besides, the Ki was 1000 nM in [2] and more than 10000 nM at Mu-type opioid receptor [9].
As for `O=C(Cc1ccc(C2CCCCC2)cc1)N1CCCCC1CN1CCCC1` (configuration not stated), the Protection in the experiment on Mus musculus [6] stood at 0%. Also, the inhibition constant (Ki) stood at 827 nM in experiment [2] and 974 nM on Mu-type opioid receptor [3].
Turning to `CN1CCCC1C1CCCCN1C(=O)Cc1ccc(Cl)c(Cl)c1` (stereo in doubt; 42), the Protection in the experiment on Mus musculus [6] is 40%. The figures for the inhibitory constant (Ki) (in experiment [2]; on Mu-type opioid receptor [3]) were 11.7 nM and 864 nM, respectively.
In the case of `CC(C)(C)c1ccc(CC(=O)N2CCCCC2CN2CCCC2)cc1` (configuration not stated), the 50% effective dose (ED50) with Mus musculus [1] (setting [10]) stood at 1 mg/kg.
Regarding `CN1CC[C@]23c4c5ccc(O)c4O[C@H]2[C@@H](O)C=C[C@H]3[C@H]1C5` [MORPHINE], in the experiment with Mus musculus [1] (setting [10]), the ED50 amounted to 2.8 mg/kg.

The term ED50 denotes the midpoint of the dose-response relation. Broadly, the Ki is a measure of affinity in units of concentration, obtained from inhibition or displacement.
